# Reference: ChEMBL document CHEMBL3046081, “Phytotoxic effect, uptake, and transformation of biochanin A in selected weed species” (J Agric Food Chem, 2012)
# Calls of active or inactive are those of the source. The calls are words filed in the database; no cut-off is given here.
# Legend:
# Shoot [1] = experiment: Drug metabolism in Silene noctiflora shoot assessed as transformation to genistein at 20 uM after 14 days measured per gm of dry weight by LC-MS analysis; type: ADME; settings: 336 h
# Summary of the method: (§1)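 Pregerminated seeds, 14 per container, transplanted onto 0.5% agar medium containing biochanin A. Grown at 24 ± 1 °C under a 16 h light/8 h dark photoperiod and harvested 14 days after transplanting. Roots and shoots collected separately, blotted, washed twice, then freeze-dried. Tissue extracted by ASE at 40 °C and analysed by LC-ESI-MS against commercial standards. Two replicates per treatment.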
# Shoot [2] = experiment: Drug metabolism in Echinochloa crus-galli (barnyard grass) shoot assessed as transformation to pratensein at 400 uM after 14 days measured per gm of dry weight by LC-MS analysis; type: ADME; settings: 336 h; summary of the method: as §1
# Shoot [3] = experiment: Drug metabolism in Geranium molle shoot assessed as transformation to pratensein at 400 uM after 14 days measured per gm of dry weight by LC-MS analysis; type: ADME; settings: 336 h; summary of the method: as §1
# Root = experiment: Drug metabolism in Echinochloa crus-galli (barnyard grass) root assessed as transformation to dihydrobiochanin A at 20 uM after 14 days measured per gm of dry weight by LC-MS analysis; type: ADME; settings: 336 h; summary of the method: as §1
# Lolium perenne = experiment: Phytotoxicity against Lolium perenne (perennial ryegrass) assessed as root growth inhibition at 100 to 400 uM after 2 weeks by agar medium bioassay; type: functional, organism-based
# Summary of the method: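 Agar bioassay with eight biochanin A doses (0–400 µM). Seeds were pregerminated 48 h at room temperature, then 10 seedlings were placed per Petri dish and grown 2 weeks at 24 ± 1 °C under a 16 h light/8 h dark cycle. […]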
smiles,measurement,setting,value
COc1ccc(-c2coc3cc(O)cc(O)c3c2=O)cc1 [BIOCHANIN],Drug metabolism,Shoot [1],0.24 µmol
same,Drug metabolism,Shoot [2],0.24 µmol
same,Drug metabolism,Shoot [3],0.05 µmol
same,Drug metabolism,Root,0.05 µmol
same,Activity,Lolium perenne,inactive
